Assay results as given in PubChem BioAssay AID2527 (Broad Institute, 2010).
Activity calls are given as the source filed them.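 Rule for the calls: active = at 30 µM dose, two-repeat average suppression of induced P-selectin signal exceeds 50%; inactive = average suppression 50% or lower.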

System: platelets, A23187-induced P-selectin, flow cytometry
Assay: inhibitors of A23187-stimulated platelet P-selectin exposure, confirmation, selectivity assay, cell-based, fluorescence, flow cytometry, platelets (AID 2527)
Conditions: at 30 µM; hits give high values
Summary of the method: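 Assay system: stimulated platelets. Dosing: 30 µM, one dose. Schedule: 20 min compound, 15 min A23187, 20 min stain. Technique: flow cytometry, PE anti-P-selectin.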

SMILES | inhibition
CCCC(=O)Nc1cccc(NC(=O)c2ccccc2Br)c1 | 3.45% (inactive)
O=C(Nc1cccc(NC(=O)c2ccccc2Cl)c1)c1ccco1 | 5.95% (inactive)
